Values after ≈ are worked out from the molar mass of the structure shown. Active and inactive are the calls of the source. The rule behind the calls is not given here.
What was measured:
[1] = system: Mycobacterium tuberculosis; assay: Potentiation of meropenem-induced bactericidal activity against wild-type replicating Mycobacterium tuberculosis H37Rv assessed as decrease in MIC90 relative to control; assay type: functional
[2] = Stability in CD-1 mouse plasma assessed as drug transformation at 1 ug/ml measured at <5 mins by LC-MS analysis; assay type: ADME, cell-free
Candida albicans = assay: Antifungal activity against replicating Candida albicans measured at OD580 = 0.01; assay type: functional
Summary of the method: (§1)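 Replicating organisms in the paper's earlier-described bacteriologic medium; 200 μL of cells at OD580 0.01 exposed to DMSO vehicle or drug in 96-well plates; growth read by optical density.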

[3] = Half life in human liver microsomes; assay type: ADME, Microsome
Summary of the method: (§2)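 Mouse and human liver microsomal stability run by a contract lab in triplicate.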

[4] = Half life in mouse liver microsomes; assay type: ADME, Microsome; summary of the method: as §2
[5] = system: Mycobacterium tuberculosis; assay: Bactericidal activity against wild-type non-replicating Mycobacterium tuberculosis H37Rv assessed as log reduction in CFU incubated for 7 days measured at OD580 = 0.01 in presence of 0.5 mM NaNO2 by charcoal agar resazurin assay; assay type: functional, organism-based
Summary of the method: (§3)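 Nonreplicating wild-type H37Rv at OD580 0.1 or 0.01 treated 7 days with or without 0.5 mM NaNO2. 10 μL spotted onto 7H11-OADC-charcoal agar and incubated 7–10 days at 37 °C. Developed with Alamar blue:Tween80 1:1 for 1 h; fluorescence read at ex 530/em 590. Complete loss of fluorescence taken as ≥2–3 log10 CFU reduction.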

[6] = system: Mycobacterium tuberculosis; assay: Bactericidal activity against wild-type non-replicating Mycobacterium tuberculosis H37Rv assessed as log reduction in CFU at 0.7 to 0.8 ug/ml incubated for 7 days measured at OD580 = 0.01 by charcoal agar resazurin assay; assay type: functional
Summary of the method: (§4)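 Nonreplicating wild-type H37Rv at OD580 0.01 exposed to compound for 7 days. Survivors serially diluted in PBS-tyloxapol and plated on 7H11-OADC agar; colonies counted at ~3 weeks. Limit of detection 1 colony from 10 μL undiluted sample; triplicates, one of two experiments.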

Escherichia coli = assay: Antibacterial activity against replicating Escherichia coli measured at OD580 = 0.01; assay type: functional; summary of the method: as §1
[7] = Solubility of compound in pH 7.4 solution measured after shaking for 4 hrs; assay type: physicochemical
Summary of the method: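 Solubility at pH 7.4 determined after shaking at room temperature for 4 h.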

[8] = system: Mycobacterium tuberculosis; assay: Bactericidal activity against wild-type non-replicating Mycobacterium tuberculosis H37Rv incubated for 7 days measured at OD580 = 0.01 in absence of NaNO2 by charcoal agar resazurin assay; assay type: functional, organism-based; summary of the method: as §3
[9] = Stability in mouse liver microsomes assessed as compound metabolism up to 60 mins; assay type: ADME, Microsome; details: 1 h; summary of the method: as §2
[10] = Permeability of compound by PAMPA; assay type: ADME; details: read-out: permeability
Summary of the method: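 PAMPA membrane permeability by a contract lab; reported as mean Pe (10^-6 cm/s) and log Pe.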

[11] = Stability of compound in pH 7 solution assessed as parent compound remaining incubated for 4 hrs at 37 degC; assay type: physicochemical
[12] = system: Mycobacterium tuberculosis; assay: Bactericidal activity against wild-type non-replicating Mycobacterium tuberculosis H37Rv assessed as drug tolerance development at 3 to 10 ug/ml incubated for 7 days measured at OD580 = 0.01 by charcoal agar resazurin assay; assay type: functional, organism-based
[13] = Half life in human plasma at 1 ug/ml by LC-MS analysis; assay type: ADME, cell-free
[14] = Cytotoxicity against human HepG2 cells assessed as reduction in cell viability after 2 days by Celltiter-Glo reagent based assay; details: read-out: LD50
Summary of the method: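 HepG2 cells in DMEM with 10% FBS, pyruvate, glutamine and nonessential amino acids. Seeded at 3000 cells/well and exposed 2 days to compound or vehicle (≤1% DMSO final). Reported as LD50.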

[15] = Stability of compound in pH 2 solution assessed as parent compound remaining incubated for 4 hrs at 37 degC; assay type: physicochemical; details: read-out: Stability
Summary of the method: (§5)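 Percent parent compound remaining after 4 h incubation at 37 °C at the stated pH.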

BMDM [16] = assay: Cytotoxicity against C57BL6 mouse primary BMDM infected with wild-type non-replicating Mycobacterium tuberculosis H37Rv assessed as cell morphological changes at 100 ug/ml after 3 days; assay type: cell-based; details: 72 h
Summary of the method: (§6)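 Bone marrow macrophages (~1×10^5) from 8-week female C57Bl6 mice grown in DMEM/10% FBS/10% L-cell medium, with or without 50 ng/mL mouse IFNγ. Infected with H37Rv at MOI 1–5 for 4 h, washed, then given 100 μg/mL compound in 1% DMSO for 3 or 4 days. Lysed in 0.5% Triton X-100, CFU counted on 7H11-OADC agar; morphology observed.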

[17] = system: Mycolicibacterium smegmatis; assay: Antibacterial activity against replicating Mycobacterium smegmatis measured at OD580 = 0.01; assay type: functional; summary of the method: as §1
Staphylococcus aureus = assay: Antibacterial activity against replicating Staphylococcus aureus measured at OD580 = 0.01; assay type: functional; summary of the method: as §1
Pseudomonas aeruginosa = assay: Antibacterial activity against replicating Pseudomonas aeruginosa measured at OD580 = 0.01; assay type: functional; summary of the method: as §1
[18] = system: Mycobacterium tuberculosis; assay: Bactericidal activity against wild-type non-replicating Mycobacterium tuberculosis H37Rv assessed as log reduction in CFU at 3 to 10 ug/ml incubated for 7 days measured at OD580 = 0.01 by charcoal agar resazurin assay; assay type: functional; summary of the method: as §4
[19] = Intrinsic clearance in human liver microsomes assessed per mg protein measured up to 60 mins; assay type: ADME, Microsome; details: 1 h; summary of the method: as §2
[20] = system: Mycobacterium tuberculosis; assay: Bactericidal activity against wild-type non-replicating Mycobacterium tuberculosis H37Rv infected in recombinant mouse IFN-gamma stimulated C57BL6 mouse primary BMDM assessed as log reduction in CFU at 100 ug/ml incubated for 3 days by charcoal agar resazurin assay; assay type: functional; summary of the method: as §6
[21] = Stability in pH 5 non-replicating medium containing 0.5 mM NaNO2 assessed as parent compound remaining at 5 to 50 ug/ml at 37 degC measured every 12 hrs up to 144 hrs by LC-MS analysis; assay type: physicochemical; details: buffer
Summary of the method: (§7)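 Compound at 50 μg/mL in cell-free PBS pH 7.4, or nonreplicating medium pH 5.0 (BSA, tyloxapol, lysine, pantothenate omitted) with or without 0.5 mM NaNO2. Poorly soluble compounds at 5 μg/mL in 50:50 acetonitrile mixtures, pH readjusted to 5.0.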

[22] = Stability of compound in pH 12 solution assessed as parent compound remaining incubated for 4 hrs at 37 degC; assay type: physicochemical; details: read-out: Stability; summary of the method: as §5
[23] = system: Mycobacterium tuberculosis; assay: Bactericidal activity against wild-type non-replicating Mycobacterium tuberculosis H37Rv assessed as log reduction in CFU incubated for 7 days measured at OD580 = 0.1 in presence of 0.5 mM NaNO2 by charcoal agar resazurin assay; assay type: functional, organism-based; summary of the method: as §3
[24] = system: Mycobacterium tuberculosis; assay: Bactericidal activity against wild-type non-replicating Mycobacterium tuberculosis H37Rv assessed as reduction in CFU at 0.1 to 100 ug/ml incubated for 7 days measured at OD580 = 0.01 in presence of beta-lactamase inhibitor clavulanate by charcoal agar resazurin assay; assay type: functional, organism-based
[25] = Stability in pH 5 non-replicating medium assessed as parent compound remaining at 5 to 50 ug/ml at 37 degC measured every 12 hrs up to 144 hrs by LC-MS analysis; assay type: physicochemical; details: buffer; summary of the method: as §7
[26] = system: Mycobacterium tuberculosis; assay: Bactericidal activity against wild-type non-replicating Mycobacterium tuberculosis H37Rv at 1 to 100 ug/ml incubated for 7 days measured at OD580 = 0.1 in presence of 0.06 to 1 mM NaNO2; assay type: functional, organism-based
Summary of the method: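 Wild-type H37Rv resuspended at OD580 0.1 in nonreplicating medium with NaNO2 at 0–1 mM, one plate per nitrite level. Exposed to compound for 7 days, then standard outgrowth assay to estimate survivors.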

[27] = system: Mycobacterium tuberculosis; assay: Bactericidal activity against wild-type non-replicating Mycobacterium tuberculosis H37Rv infected in recombinant mouse IFN-gamma stimulated C57BL6 mouse primary BMDM assessed as log reduction in CFU at 100 ug/ml incubated for 4 days by charcoal agar resazurin assay; assay type: functional; summary of the method: as §6
[28] = Stability in pH 7.4 phosphate buffer solution assessed as parent compound remaining at 5 to 50 ug/ml at 37 degC measured every 12 hrs up to 144 hrs by LC-MS analysis; assay type: physicochemical; summary of the method: as §7
BMDM [29] = assay: Cytotoxicity against C57BL6 mouse primary BMDM infected with wild-type non-replicating Mycobacterium tuberculosis H37Rv assessed as cell morphological changes at 100 ug/ml after 4 days; assay type: cell-based; details: 96 h; summary of the method: as §6
[30] = system: Mycobacterium tuberculosis; assay: Bactericidal activity against wild-type replicating Mycobacterium tuberculosis H37Rv assessed as reduction in CFU in presence of beta-lactamase inhibitor clavulanate; assay type: functional, organism-based

| Compound | Stability [2] | MIC90 (Candida albicans) [mg/L] | t1/2 [3] [h] | t1/2 [4] [min] | Activity [5] | Activity [6] [deltalog10CFU/ml] | MIC90 (Escherichia coli) [mg/L] | solubility at 4 h [7] [µM] | Activity [8] | Stability [9] | Papp [10] [nm/s] | Activity [12] | t1/2 [13] [h] | CC50 at 48 h [14] [mg/L] | remaining at 4 h [15] [%] | MIC90 [17] [mg/L] | MIC90 (Staphylococcus aureus) [mg/L] | MIC90 (Pseudomonas aeruginosa) [mg/L] | LCK [18] | CLH [19] [µL/min] | also measured |
| --- | --- | --- | --- | --- | --- | --- | --- | --- | --- | --- | --- | --- | --- | --- | --- | --- | --- | --- | --- | --- | --- |
| O=C(O)[C@H]1/C(=C/CO)O[C@@H]2CC(=O)N21 [CLAVULANIC ACID] |  |  |  |  |  |  |  |  |  |  |  |  |  |  |  |  |  |  |  |  | fold change (FC) [1]: 4 |
| CC1=C(c2nc(C)no2)N2C(=O)[C@@H](NC(=O)COc3ccccc3)[C@H]2SC1 | Unstable | > 100 | 1.27 | < 5 | Dose-dependent effect | 2 | > 100 | 83.7 to 84 (≈ 32.3 to 32.5 µg/mL) | Active | Unstable | 134 | Active | 2 to 3 | > 100 | 100 to 102 | > 100 | > 100 | > 100 | >=3.4 | 9.13 | remaining at 4 h ([11]; pH 7 solution, pH 7, read-out: Stability): 101%; Activity (BMDM [16]): Non-Toxic; Activity [20]: 1 - 2 deltalog10CFU/ml; Stability [21]: Stable; remaining at 4 h [22]: 0%; Activity [23]: Dose-dependent effect |
| CCCOC(=O)C1=C(C)CS[C@@H]2[C@H](NC(=O)COc3ccccc3)C(=O)N12 | Unstable | > 100 | 1.44 | < 5 | Dose-dependent effect | 2 | > 100 | 22.7 to 23 (≈ 8.86 to 8.98 µg/mL) | Active | Unstable | 72.8 | Active | 2 to 3 | 75.7 to 100 (≈ 194 to 256 µM) | 100 to 110 | > 100 | > 100 | > 100 | >=3.4 | 8.07 | Activity [24]: Active; Stability [25]: 100%; Activity [26]: Active; Stability ([11]; buffer, pH 7, 4 h): 133%; Activity [27]: 1 - 2 deltalog10CFU/ml; Stability [28]: 80%; Activity (BMDM [29]): Non-Toxic; Stability [21]: 100%; remaining at 4 h [22]: 0%; Activity [30]: inactive; Activity [23]: Dose-dependent effect |

Source: ChEMBL document CHEMBL4425095, “Novel Cephalosporins Selectively Active on Nonreplicating Mycobacterium tuberculosis” (J Med Chem, 2016)
